Experimental data: ChEMBL document CHEMBL1158548, “Tetrahydrochromenoimidazoles as potassium-competitive acid blockers (P-CABs): structure-activity relationship of their antisecretory properties and their affinity toward the hERG channel” (J Med Chem, 2010)

Experiments:
[1] = Partition coefficient, log D by HPLC; format: physicochemical; conditions: octanol/water
Method in brief: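 logD by reversed-phase HPLC at 37 °C, calibrated with seven reference substances of known logD.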

Gastric gland = test: Inhibition of acid secretion in New Zealand White rabbit intact gastric glands assessed as [14C]dimethylaminopyridine accumulation by radioactivity; format: functional, tissue-based; conditions: Oryctolagus cuniculus
Method in brief: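 Gastric glands isolated intact from New Zealand rabbits; cellular activity read as reduced accumulation of the weak base 14C-dimethylaminopyridine; pIC50 given as geometric mean of 4-5 determinations.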

hERG (KCNH2) = hERG (KCNH2) (Homo sapiens, UniProt Q12809); test: Inhibition of human ERG expressed in CHO-K1 cells at 10 uM by whole-cell patch clamp technique; format: cell-based; conditions: CHO-K1 cells that express human ERG
Method in brief: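 CHO-K1 cells stably transfected with hERG; whole-cell patch clamp recording of tail currents with test compound at 10 μM, three cells per compound; relative block of tail current amplitude given as arithmetic mean.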

[2] = Inhibition of H+/K+ ATPase in hog gastric mucosa by malachite green based competitive binding assay; format: tissue-based, Sus scrofa
Method in brief: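 Hog gastric mucosa H+/K+-ATPase, isolated enzyme; competitive binding assay run at pH 7.4; pIC50 reported as geometric mean of 4-5 measurements.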

Rattus norvegicus = test: Inhibition of pentagastrin-stimulated acid secretion in intraduodenally dosed perfused Sprague-Dawley rat Ghosh Schild model; format: functional; conditions: intraduodenal
[3] = Octanol/aqueous KCl distribution coefficient, log D at pH 7.4 by potentiometric titration; format: physicochemical
Method in brief: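 Octanol/aqueous KCl distribution coefficient from potentiometric titrations across pH 2.0-11.0 at 25 °C.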

[4] = Dissociation constant, pKa at pH 2.0 to 11.0 by potentiometric cosolvent titration; format: physicochemical

hERG (KCNH2), sequence (Q12809 whole entry): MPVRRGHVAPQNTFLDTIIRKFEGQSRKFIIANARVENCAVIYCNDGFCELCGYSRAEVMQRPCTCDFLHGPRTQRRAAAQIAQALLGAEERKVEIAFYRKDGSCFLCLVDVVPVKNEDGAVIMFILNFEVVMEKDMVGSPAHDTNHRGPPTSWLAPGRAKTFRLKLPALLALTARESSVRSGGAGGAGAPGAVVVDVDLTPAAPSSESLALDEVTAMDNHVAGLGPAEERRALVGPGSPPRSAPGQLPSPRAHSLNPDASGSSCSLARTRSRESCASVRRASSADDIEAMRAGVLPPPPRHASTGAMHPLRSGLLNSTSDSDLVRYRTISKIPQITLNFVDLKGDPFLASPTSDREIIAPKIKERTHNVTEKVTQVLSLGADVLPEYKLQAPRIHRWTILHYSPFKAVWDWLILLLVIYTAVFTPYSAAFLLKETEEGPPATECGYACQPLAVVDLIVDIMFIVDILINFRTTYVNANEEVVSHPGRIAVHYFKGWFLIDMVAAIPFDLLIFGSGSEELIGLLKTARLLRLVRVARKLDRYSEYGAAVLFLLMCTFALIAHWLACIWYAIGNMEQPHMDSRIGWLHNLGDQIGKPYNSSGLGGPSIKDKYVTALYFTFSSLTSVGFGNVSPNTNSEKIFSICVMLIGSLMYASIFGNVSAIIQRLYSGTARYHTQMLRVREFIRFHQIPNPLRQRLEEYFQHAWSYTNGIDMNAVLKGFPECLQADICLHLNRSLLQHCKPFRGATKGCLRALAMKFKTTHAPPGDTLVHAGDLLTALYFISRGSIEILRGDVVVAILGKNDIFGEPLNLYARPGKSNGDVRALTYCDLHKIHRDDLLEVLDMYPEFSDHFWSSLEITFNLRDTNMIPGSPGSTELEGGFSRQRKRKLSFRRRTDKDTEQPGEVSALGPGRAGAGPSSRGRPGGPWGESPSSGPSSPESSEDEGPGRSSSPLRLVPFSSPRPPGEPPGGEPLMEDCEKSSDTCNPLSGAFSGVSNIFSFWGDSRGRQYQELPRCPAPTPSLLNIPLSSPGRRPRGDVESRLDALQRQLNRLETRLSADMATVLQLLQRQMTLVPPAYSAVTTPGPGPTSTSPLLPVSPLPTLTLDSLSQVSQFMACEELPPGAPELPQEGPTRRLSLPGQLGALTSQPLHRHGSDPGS

SMILES | logD [1] | IC50 (Gastric gland) [nM] | pIC50 [2] | logD [3] | pKa ([4]; read-out: pKa) | pKa [4] | inhibition at 10 µM (hERG (KCNH2)) [%] | ED50 (Rattus norvegicus) [µmol/kg]
Cc1nc2c3c(c(C(=O)N(C)C)cc2n1C)CC[C@@H](c1ccc2ccccc2c1)O3 | 3.2 | 63100 | 4.1 | 3.37 | 5.57 | – | 65 | 3
Cc1nc2c3c(c(C(=O)N(C)C)cc2n1C)CC[C@@H](c1ccccc1Cl)O3 | 3 | 1580 | – | 2.86 | 5.45 | – | 13 | 0.4
Cc1nc2c3c(c(C(=O)N(C)C)cc2[nH]1)CC[C@@H](c1ccccc1C)O3 | 2.8 | 1950 | 5.59 | 2.82 | 5.66 | – | 11 | 0.5
Cc1ccccc1[C@@H]1CCc2c(C(=O)N3CC(CO)C3)cc3c(nc(C)n3C)c2O1 | 2.4 | 63100 | 5 | – | – | – | 2 | 1.4
Cc1ccccc1[C@@H]1CCc2c(C(=O)N3CCOCC3)cc3c(nc(C)n3C)c2O1 | 2.8 | 5010 | 4.8 | – | – | – | 4 | 1
Cc1ccccc1[C@@H]1CCc2c(C(=O)N(C)C)cc3c(nc(CO)n3C)c2O1 | 2.5 | 1170 | – | – | – | – | 12 | 1
Cc1ccccc1[C@@H]1CCc2c(C(=O)N3CC(F)(F)C3)cc3c(nc(C)n3C)c2O1 | 3.3 | 3980 | 4.7 | – | – | 5.36 | 28 | 0.3
CNC(=O)c1cc2c(nc(C)n2C)c2c1CC[C@@H](c1ccc(Cl)cc1)O2 | 2.9 | 2000 | < 5 | – | – | – | 68 | 0.3
Cc1nc2c3c(c(C(=O)N(C)C)cc2n1C)CC[C@@H](c1ccccc1)O3 | 2.5 | 3160 | 5.3 | – | – | – | 28 | 0.26
Cc1cc(F)ccc1[C@@H]1CCc2c(C(=O)N(C)C)cc3c(nc(C)n3C)c2O1 | 2.9 | 501 | 5.6 | – | – | – | 19 | < 0.3
CCCOC1CN(C(=O)c2cc3c(nc(C)n3C)c3c2CC[C@@H](c2ccccc2C)O3)C1 | 3.3 | 1260 | 4.9 | – | – | 5.62 | 94 | 0.2
Cc1nc2c3c(c(C(=O)N4CCC4)cc2n1C)CC[C@@H](c1ccc(Cl)cc1)O3 | 3 | 1260 | 5.3 | – | – | – | 84 | 0.16
Cc1nnc(-c2cc3c(nc(C)n3C)c3c2CC[C@@H](c2ccccc2C)O3)o1 | 3.3 | 5010 | 4.6 | – | – | 5.17 | 27 | 0.6
Cc1ccccc1[C@@H]1CCc2c(C(=O)N(C)C)cn3c(C)c(C)nc3c2O1 | – | – | – | – | 7.15 | – | – | –
CCOC1CN(C(=O)c2cc3c(nc(C)n3C)c3c2CC[C@@H](c2ccccc2C)O3)C1 | 3 | 794 | 4.5 | – | – | – | 70 | 0.4
Cc1nc2c3c(c(C(=O)N4CCC4)cc2n1C)CC[C@@H](c1ccccc1)O3 | 2.6 | 2510 | 4.9 | – | – | – | 18 | 0.3
CNC(=O)c1cc2c(nc(C)n2C)c2c1CC[C@@H](c1ccccc1)O2 | 2.4 | 6310 | 4.8 | – | – | – | 26 | 0.5
COCc1nc2c3c(c(C(=O)N(C)C)cc2n1C)CC[C@@H](c1ccccc1C)O3 | 2.9 | 45700 | 4.57 | – | – | – | 7 | 3
Cc1ccccc1[C@@H]1CCc2c(C(=O)NCC3CCCCO3)cc3c(nc(C)n3C)c2O1 (some centres undefined) | 3.3 | 6310 | < 5 | – | – | – | 54 | 1.2
Cc1nc2c3c(c(C(=O)N(C)C)cc2n1C)CC[C@@H](c1ccc(F)cc1Cl)O3 | 3 | 794 | 5.4 | – | – | – | 33 | 0.1
Cc1nc2c3c(c(C(=O)N(C)C)cc2n1C)CC[C@@H](c1cccs1)O3 | 2.4 | 50100 | 5 | – | – | – | 9 | 2
Cc1ccccc1[C@@H]1CCc2c(C(=O)N3CCCC3)cc3c(nc(C)n3C)c2O1 | 3.1 | 794 | 5.4 | – | – | 5.7 | 43 | 0.7

The next lines start with results.

logD [1] | IC50 (Gastric gland) [nM] | pIC50 [2] | logD [3] | pKa ([4]; read-out: pKa) | pKa [4] | SMILES | inhibition at 10 µM (hERG (KCNH2)) [%] | ED50 (Rattus norvegicus) [µmol/kg]
2.6 | 10000 | 4.6 | – | – | – | CONC(=O)c1cc2c(nc(C)n2C)c2c1CC[C@@H](c1ccccc1C)O2 | 13 | 1.8
2.8 | 794 | 5.5 | – | – | – | Cc1ccccc1[C@@H]1CCc2c(C(=O)N3CCC3)cc3c(nc(C)n3C)c2O1 | 14 | 0.3
3.4 | 1000 | 5.1 | – | – | 6.24 | COCc1cc2c(nc(C)n2C)c2c1CC[C@@H](c1ccccc1C)O2 | 34 | 0.5
3 | 794 | 4.9 | – | – | 5.68 | Cc1ccccc1[C@@H]1CCc2c(C(=O)NC3CC3)cc3c(nc(C)n3C)c2O1 | 43 | 0.3
2.5 | 5010 | 4.8 | – | – | – | Cc1ccccc1[C@@H]1CCc2c(C(N)=O)cc3c(nc(C)n3C)c2O1 | 14 | 2
3 | 1000 | 5 | – | – | 5.54 | Cc1ccccc1[C@@H]1CCc2c(C(=O)N3CC(F)C3)cc3c(nc(C)n3C)c2O1 | 28 | 0.3
2.9 | 3160 | 4.9 | – | – | – | COCCN(C)C(=O)c1cc2c(nc(C)n2C)c2c1CC[C@@H](c1ccccc1C)O2 | 8 | 1.2
3.1 | 2000 | 4.7 | – | – | 5.58 | C#CCNC(=O)c1cc2c(nc(C)n2C)c2c1CC[C@@H](c1ccccc1C)O2 | 83 | 0.3
2.4 | 39800 | 5 | – | – | – | Cc1ccccc1[C@@H]1CCc2c(C(=O)N3CC(O)C3)cc3c(nc(C)n3C)c2O1 | 11 | 1.2
2.6 | 10000 | 4.6 | – | – | – | Cc1ccccc1[C@@H]1CCc2c(C(=O)NC3COC3)cc3c(nc(C)n3C)c2O1 | 49 | 2
3.2 | 631 | 4.7 | – | – | 5.63 | CCCNC(=O)c1cc2c(nc(C)n2C)c2c1CC[C@@H](c1ccccc1C)O2 | 66 | < 0.3
3.2 | 1260 | 4.8 | – | – | – | CSCCNC(=O)c1cc2c(nc(C)n2C)c2c1CC[C@@H](c1ccccc1C)O2 | 73 | 1
3 | 3160 | 4.3 | – | – | – | Cc1ccccc1[C@@H]1CCc2c(C(=O)NCC3CCCO3)cc3c(nc(C)n3C)c2O1 (some centres undefined) | 75 | 1
2.9 | 1260 | 5.4 | – | – | 5.49 | CON(C)C(=O)c1cc2c(nc(C)n2C)c2c1CC[C@@H](c1ccccc1C)O2 | 13 | 0.15
2.8 | 3160 | 4.9 | – | – | – | COCCNC(=O)c1cc2c(nc(C)n2C)c2c1CC[C@@H](c1ccccc1C)O2 | 55 | 0.8
3.1 | 631 | 4.7 | – | – | – | Cc1ccccc1[C@@H]1CCc2c(C(=O)NC(C)C)cc3c(nc(C)n3C)c2O1 | 30 | 0.45
2.9 | 12600 | 4.7 | – | – | – | Cc1ccccc1[C@@H]1CCc2c(C(=O)NCC#N)cc3c(nc(C)n3C)c2O1 | 18 | 3
– | – | 4.6 | – | – | – | Cc1ccccc1[C@@H]1CCc2c(C(=O)NCC[S+](C)[O-])cc3c(nc(C)n3C)c2O1 (some centres undefined) | 6 | 1.4
– | 3160 | 4.3 | – | – | – | COC1(C)CN(C(=O)c2cc3c(nc(C)n3C)c3c2CC[C@@H](c2ccccc2C)O3)C1 | 20 | 1
2.9 | 1000 | 4.9 | – | – | 5.71 | CCNC(=O)c1cc2c(nc(C)n2C)c2c1CC[C@@H](c1ccccc1C)O2 | 24 | 0.12
3.3 | 501 | 4.7 | – | – | 5.76 | Cc1ccccc1[C@@H]1CCc2c(C(=O)NCC3CC3)cc3c(nc(C)n3C)c2O1 | 90 | < 0.3
